Screening data (PubChem)
CHO parental Ca: signal in parental CHO cells, OX1R antagonist counter-screen; parental CHO-K1, ATP-induced calcium, Fluo-8 fluorescence; inhibition, % at 5.6 µM; hit rate 0.63% among 330,000;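 active means inhibition above that plate's mean sample inhibition plus 3 SD, cut at about 26% in these data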;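 further: 0% = ATP-challenged DMSO wells and 100% = DMSO wells without ATP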
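Test system: untransfected parental CHO cell line; also added: ATP stimulus; dosing: 5.6 µM, single dose; signal: calcium-sensitive Fluo-8 fluorescence; measure: percent inhibition of ATP-evoked calcium rise, normalized to controls; benchmarks: low control ATP plus DMSO, high control DMSO only; replication: one well per compound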
TAAR1 agonist: human TAAR1 agonism. CHO RD-HGA16 TAAR1, Fluo-8 calcium fluorescence; vehicle wells 0%, saturating PEA agonist 100%. activation, % at 3 µM. hit rate 0.99% among 360,000;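 active means activation above the mean activation of all test compounds in the run plus 3 SD, cut at about 38% in these data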
Target sequence (Q96RJ0 whole entry, looked up): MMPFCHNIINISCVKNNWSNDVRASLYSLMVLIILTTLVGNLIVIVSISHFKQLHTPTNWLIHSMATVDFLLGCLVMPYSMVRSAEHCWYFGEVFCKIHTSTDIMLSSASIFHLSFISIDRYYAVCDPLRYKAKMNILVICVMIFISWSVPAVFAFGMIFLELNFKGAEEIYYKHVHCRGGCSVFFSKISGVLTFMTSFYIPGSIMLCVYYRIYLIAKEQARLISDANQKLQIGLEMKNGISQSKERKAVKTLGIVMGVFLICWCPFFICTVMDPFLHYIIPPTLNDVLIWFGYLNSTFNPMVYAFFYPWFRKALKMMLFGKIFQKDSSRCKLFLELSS
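Test system: RD-HGA16 (CHO) cells co-expressing Gα16 and hTAAR1 | Doses: Single dose, 3 µM | Schedule: 17-24 h seeding, 75 min 37 °C dye, 30 min RT | Evaluation: % activation from peak over basal fluorescence ratio, DMSO-to-PEA scaled | Technique: Kinetic Fluo-8 calcium fluorescence | Benchmarks: Low control DMSO, high control PEA (EC100)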
TAAR1 antagonist: human TAAR1 antagonism | Q96RJ0 | CHO RD-HGA16 TAAR1, Fluo-8 calcium fluorescence, antagonist | inhibition, % at 3 µM | hit rate 1.5% among 360,000 | AID 624466;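 active means inhibition above a per-plate cutoff, the mean inhibition of test compounds on that plate plus 3 SD, cut at about 49% in these data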;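 further: 0% = DMSO plus EC80 beta-PEA response and 100% = DMSO alone without agonist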
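System: CHO RD-HGA16 cells bearing hTAAR1. Reagent: EC80 β-phenethylamine stimulus. Schedule: seeding 17-24 h prior, 75-min 37 °C, 30-min RT dye loading. Signal: Fluo-8 intracellular calcium dye fluorescence, real-time kinetic reads. Read-out: % inhibition from peak post-agonist over basal fluorescence ratio. Benchmarks: vehicle wells and EC80 agonist wells. Replicates: n of 1.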
OX1R antag-1: OX1R (human) antagonism; OX1R-expressing cells, FRET antagonist read-out; inhibition, % at 6.6 µM; hit rate 1.8% among 330,000; in the data active means inhibition mostly above about 38%, no sharp cut-off; inactive means mostly below about 40%;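 further: 0% = agonist challenge alone and 100% = reference antagonist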
Target sequence (O43613 whole entry, looked up): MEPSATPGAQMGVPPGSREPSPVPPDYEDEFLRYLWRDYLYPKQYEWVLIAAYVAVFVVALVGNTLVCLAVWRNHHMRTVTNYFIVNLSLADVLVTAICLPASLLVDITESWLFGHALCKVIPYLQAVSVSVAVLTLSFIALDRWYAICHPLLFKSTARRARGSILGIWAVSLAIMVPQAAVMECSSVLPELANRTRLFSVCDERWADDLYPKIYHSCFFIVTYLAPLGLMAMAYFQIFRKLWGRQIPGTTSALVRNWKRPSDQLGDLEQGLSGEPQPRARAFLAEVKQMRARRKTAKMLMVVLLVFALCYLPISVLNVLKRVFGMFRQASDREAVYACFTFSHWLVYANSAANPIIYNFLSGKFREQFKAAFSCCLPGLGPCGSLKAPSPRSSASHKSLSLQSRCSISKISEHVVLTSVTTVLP
OX1R antag-2: blocks the human orexin 1 receptor; O43613; CHO/OX1R cells, Fluo-8 calcium fluorescence, orexin A; inhibition, % at 5 µM; hit rate 0.43% among 330,000; AID 434989;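 active means inhibition above its plate's threshold, mean inhibition of all tested compounds on the plate plus 3 SD, cut at about 37% in these data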;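 further: 0% = orexin A challenge wells and 100% = SB-334867-A antagonist wells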
nonsel antag count: nonselective antagonist in TAAR1 antagonist counter-screen; shares compounds with TAAR1 antagonist; counterscreen cell line, calcium fluorescence, antagonist mode; inhibition, % at 3 µM; hit rate 77% among 2,400; AID 651780; in the data active means inhibition above about 22%;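 further: CHO-Ga16 host cells stimulated with ATP at an EC80 level; 0% = agonist EC80 plus vehicle and 100% = vehicle without agonist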
TAAR1 ant conf: human TAAR1 antagonism, confirmed; shares compounds with TAAR1 antagonist; TAAR1-expressing cells, fluorescence antagonist read-out; inhibition, % at 3 µM; hit rate 40% among 2,400; in the data active means inhibition above about 49%;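 further: CHO-Ga16 host cells challenged with agonist PEA near its EC80; 0% = agonist at EC80 plus vehicle and 100% = vehicle with no agonist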
Ga16 nonsel ag: counter-screen for TAAR1 antagonists: nonselective Ga16 agonists. shares compounds with TAAR1 antagonist. Ga16-expressing cells, calcium fluorescence, agonist counterscreen. activation, % at 3 µM. hit rate 18% among 2,400. AID 651953; in the data active means activation above about 12%;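 further: 0% = vehicle wells and 100% = saturating stimulus response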
TAAR1 ag count: counter-screen for human TAAR1 antagonists: TAAR1 agonists. shares compounds with TAAR1 antagonist. hTAAR1 cell line, fluorescence activation, agonist mode. activation, % at 3 µM. hit rate 2% among 2,400. AID 651955; in the data active means activation above about 37%;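 further: CHO cells stably expressing TAAR1 with calcium dye readout; 0% = DMSO vehicle and 100% = full agonist response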
Active calls of the source: *; x = no result given. Hits are enriched below; roughly 3.9% of the tested compounds scored in any of these assays.

SMILES | CHO parental Ca | TAAR1 agonist | TAAR1 antagonist | OX1R antag-1 | OX1R antag-2 | nonsel antag count | TAAR1 ant conf | Ga16 nonsel ag | TAAR1 ag count
CN(CC(=O)Nc1cccc(F)c1)CC(=O)Nc1cc(S(=O)(=O)N2CCOCC2)ccc1Cl | -21 | 7 | 41 | 3 | -12 | x | x | x | x
Cc1ccc(S(=O)(=O)Nc2ccc3cn[nH]c3c2)c(C)c1 | -8 | 7 | -12 | 5 | -18 | x | x | x | x
CC(C)(C)c1ccc(C(=O)Nc2ccc(NC(=O)c3ccco3)cc2)cc1 | 0 | 11 | 58* | 22 | -19 | 22* | 43 | 7 | 2
COC(=O)c1ccc(-c2ccc(/C=N/N3C(=O)C4C5C=CC(C6CC56)C4C3=O)o2)cc1 (stereo unspecified) | -6 | 18 | 62* | 9 | 0 | 27* | 41 | 10 | 13
CC(C)=N/N=C1/NC(=O)C(c2ccc(Cl)cc2)S1 (stereo unspecified) | x | 27 | 55* | x | x | 1 | -3 | 3 | 3
COc1cc(NC(=O)c2cc3ccccc3o2)ccc1NC(=O)c1ccco1 | 5 | 15 | 64* | 12 | -16 | 26* | 51* | 8 | 14
O=C(Nc1ccccc1)c1nc[nH]c1C(=O)N1CCc2ccccc2C1 | -27 | 4 | 8 | 12 | -21 | x | x | x | x
COCCCNC(=O)C[C@H]1C[C@@]2(C(=O)OC)C(=C[C@H](C3CCCC3)O[C@@H]2C)N(Cc2ccccc2)C1=O | x | 0 | -30 | x | x | x | x | x | x
NC(CO)c1csc(Nc2ccc(C(F)(F)F)cn2)n1 (stereo unspecified) | x | 0 | 2 | x | x | x | x | x | x
COc1cc(OC)c2c(N)c(C#N)c(C(F)(F)C(F)(F)F)nc2c1 | -8 | 3 | -14 | 30 | -12 | x | x | x | x
CC1(c2ccccc2)NC(=O)N(CC(=O)Nc2cccc(/C=C/c3ccccn3)c2)C1=O (stereo unspecified) | -29 | 9 | 50* | 33 | -20 | 15 | 33 | 6 | 10
O=C(NCc1cccc(C(F)(F)F)c1)C1C(=O)Nc2ccccc2C(=O)N1C1CCCC1 (stereo unspecified) | x | 3 | -8 | x | x | x | x | x | x
Cc1ccc2nc(-c3cccc(SC4CCCCC4)c3)c(NCc3ccccc3)n2c1 | -13 | 8 | 84* | 11 | 16 | 37* | 61* | 4 | 8
CC(NCC(=O)Nc1ccccc1C(=O)NC1CC1)c1cccs1 (stereo unspecified) | -17 | 2 | 14 | 29 | -9 | x | x | x | x
O=C(NCc1ccco1)c1nnc(Cc2ccc(Cl)cc2)o1 | -14 | -2 | -20 | 6 | -21 | x | x | x | x
COc1ccc(-c2csc(NC(=O)c3cccc(N4C(=O)CCC4=O)c3)n2)cc1OC | -9 | 8 | 65* | 8 | -7 | 21 | 33 | 7 | 9
Cc1cccc(Cn2nc(C)c(NC(=O)c3ccc(F)cc3)c2C)c1 | 5 | 0 | -16 | 9 | -3 | x | x | x | x
CCn1cnc2cc(NC(=O)c3ccco3)ccc21 | 7 | 6 | 23 | 10 | -7 | x | x | x | x
COc1ccc(CN(Cc2cc3ccc(C)cc3[nH]c2=O)Cc2nnnn2C2CCCC2)cc1 | -36 | 11 | 56* | -2 | -17 | 21 | 28 | 5 | 9
O=C(O)c1ccc(COc2ccccc2C=C2C(=O)c3ccccc3C2=O)cc1 | 5 | 30 | 75* | 29 | -11 | 37* | 54* | 11 | 23
Cc1cccc(C)c1-c1ccc(CN2C(CC(C)C)C(=O)N(Cc3cn(CCO)nn3)CCS2(=O)=O)cc1 (stereo unspecified) | x | 34 | 90* | x | x | 53* | 67* | 21* | 19
O=C(COC(=O)/C=C/c1ccc(Cl)cc1)NCCC1=CCCCC1 | -12 | 0 | -5 | 10 | -6 | x | x | x | x
CC(=O)c1cccc(NC(=O)CSc2ccc(-c3ccc4c(c3)OCO4)nn2)c1 | -4 | 5 | 54* | 38 | -22 | 27* | 35 | 8 | 6
COc1ccc2cc3cc(C(=O)Nc4ccc5c(c4)OCO5)oc3nc2c1 | 2 | 3 | -20 | 23 | -18 | x | x | x | x
Cn1c(N2CCN(C(c3ccccc3)c3ccccc3)CC2)nc2c1c(=O)[nH]c(=O)n2C | -2 | 15 | 67* | 2 | -24 | 31* | 50* | 13* | 33
SMILES | CHO parental Ca | TAAR1 agonist | TAAR1 antagonist | OX1R antag-1 | OX1R antag-2 | nonsel antag count | TAAR1 ant conf | Ga16 nonsel ag | TAAR1 ag count
Brc1ccc2nc(-c3ccc(CN4CCC5(CC4)CNc4ccccc45)cc3)c(-c3ccccc3)nc2c1 | x | 5 | 49* | x | x | 26* | 39 | 3 | 5
O=c1[nH]c(CSc2nnc(-c3cccnc3)n2C2CCCCC2)nc2ccccc12 | -3 | 23 | 65* | 6 | -6 | 28* | 56* | 11 | 14
O=C(Nc1cccc(Cl)c1)c1cccc(Oc2ccc([N+](=O)[O-])cc2Cl)c1 | 10 | 4 | 24 | 42 | -3 | x | x | x | x
Cc1sc2ncnc(N3CCC(C(=O)NNC(=O)COc4ccccc4F)CC3)c2c1C | -10 | 17 | 65* | 16 | -21 | 31* | 47 | 10 | 27
Cc1csc(NC(=O)CSc2nncn2C)n1 | 4 | 3 | -1 | 23 | -16 | x | x | x | x
COC(=O)[C@@]1(Sc2ccc(C)cc2)CC(=O)N[C@@H]1c1ccc(Br)cc1 | x | 7 | 7 | x | x | x | x | x | x
CCc1nc2ccc(C(=O)NCCCN3CCCC3=O)cn2c1N(CC)Cc1cccc(Br)c1 | x | 2 | -31 | x | x | x | x | x | x
Cc1cccc(C)c1NC(=O)C(c1ccnc2ccccc12)N1CCN(CCN(C)C)CC1 (stereo unspecified) | x | 3 | -24 | x | x | x | x | x | x
O=c1[nH]c2cc3c(cc2cc1CN(Cc1ccccc1)Cc1nnnn1Cc1ccco1)OCCO3 | x | 5 | -8 | x | x | x | x | x | x
COc1ccc(OC)c(CCNC(=O)c2ccc3c(c2)N(Cc2ccc(F)cc2)CCS3)c1 | -17 | x | x | 29 | 27 | x | x | x | x
Cc1cccc(Cn2nc(C(C)(C)C)cc2C(=O)Nc2ccc(F)cc2)c1 | 5 | 5 | 70* | 64 | 17 | 31* | 48 | 3 | 6
O=C1CCC(NC(=O)Cc2ccccc2)C(=O)N1 (stereo unspecified) | x | 0 | 2 | x | x | x | x | x | x
Cc1ccc(-c2cc(C(=O)Nc3ccccc3C)c3ccccc3n2)o1 | -19 | 12 | 18 | 13 | -19 | x | x | x | x
CCC1Sc2ccc(S(=O)(=O)CCC(=O)Nc3ccc(NC(C)=O)cc3)cc2NC1=O (stereo unspecified) | -9 | 0 | -4 | -4 | -17 | x | x | x | x
CSc1ncccc1C(=O)OCC(=O)N1CCCC1 | -6 | -3 | 101* | 2 | 11 | -4 | -12 | 8 | 3
COc1cccc(NC(=O)CN(C)C(=O)c2cc(-c3cccc(Br)c3)nc3ccccc23)c1 | 11 | 10 | 79* | 18 | -13 | 39* | 47 | 7 | 4
